The source of these data is ChEMBL document CHEMBL1126566, “Studies on analogues of classical antifolates bearing the naphthoyl group in place of benzoyl in the side chain” (J Med Chem, 1993).

The nature of data set [1]: Activity relative to saturating aminopterine at 100 uM against CCRF-CEM Folyl-polyglutamate synthetase. It is filed as ADME. As to conditions: human. The method, boiled down:
(§1)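 FPGS from CCRF-CEM cells: freeze-thawed lysates fractionated by (NH₄)₂SO₄ (0–40% saturation pellet) and gel sieving, stored at –90 °C in 20% glycerol, free of detectable γ-glutamyl hydrolase. Product was separated on DEAE-cellulose minicolumns. Run in duplicate or triplicate, and each experiment was repeated at least once.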

The subject of data set [2] is Folyl-polyglutamate synthase. Description: Michaelis-Menten constant was determined against CCRF-CEM Folyl-polyglutamate synthase. As to conditions: human, folylpolyglutamate synthase from CCRF-CEM cells. It is filed as ADME. Put shortly:
as §1

Data set [3] concerns the target T1, Folylpolyglutamate synthase, mitochondrial (Mus musculus) (UniProt P48760).
T1 sequence (whole entry): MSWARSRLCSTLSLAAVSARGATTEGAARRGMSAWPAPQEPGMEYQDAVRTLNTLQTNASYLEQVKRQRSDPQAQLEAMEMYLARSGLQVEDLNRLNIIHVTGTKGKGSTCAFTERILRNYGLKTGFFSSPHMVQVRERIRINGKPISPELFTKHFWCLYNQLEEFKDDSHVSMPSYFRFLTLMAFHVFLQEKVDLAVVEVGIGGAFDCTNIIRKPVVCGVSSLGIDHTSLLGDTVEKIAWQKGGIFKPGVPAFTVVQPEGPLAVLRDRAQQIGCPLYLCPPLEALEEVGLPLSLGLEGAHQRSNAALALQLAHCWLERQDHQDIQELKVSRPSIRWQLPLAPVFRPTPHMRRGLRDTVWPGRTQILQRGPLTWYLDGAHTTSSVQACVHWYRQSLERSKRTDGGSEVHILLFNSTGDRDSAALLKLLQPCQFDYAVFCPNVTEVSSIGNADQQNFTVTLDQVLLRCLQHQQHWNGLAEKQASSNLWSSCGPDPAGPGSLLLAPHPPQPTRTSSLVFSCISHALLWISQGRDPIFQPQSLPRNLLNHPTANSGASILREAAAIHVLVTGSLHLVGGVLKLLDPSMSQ
Description: Specific activity of L1210 Folyl-polyglutamate synthase. The method, boiled down:
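FPGS from L1210 cells was assayed by [³H]glutamate ligation, like the human enzyme assay. Each folate substrate was at 100 μM, and only specific activity was measured.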

In data set [4] the test system is L1210. The data set can be described thus: Tested for the ability to inhibit growth in vitro against L1210. It is filed as functional, cell-based. Conditions: Mus musculus.
The subject of data set [5] is CCRF-CEM. Description: Percent inhibition of Folyl-polyglutamate synthase from CCRF-CEM cells. It is filed as cell-based. Details: concentration or dose not given beside the values. Conditions: Homo sapiens, dose or concentration not given here. The method, boiled down:
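FPGS was partially purified from CCRF-CEM cells by (NH₄)₂SO₄ fractionation and gel sieving, with no detectable γ-glutamyl hydrolase. Product was separated on DEAE-cellulose. Percent inhibition is reported.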

Data set [6] deals with T2, Dihydrofolate reductase (Mus musculus, UniProt P00375).
T2 sequence (P00375 whole entry): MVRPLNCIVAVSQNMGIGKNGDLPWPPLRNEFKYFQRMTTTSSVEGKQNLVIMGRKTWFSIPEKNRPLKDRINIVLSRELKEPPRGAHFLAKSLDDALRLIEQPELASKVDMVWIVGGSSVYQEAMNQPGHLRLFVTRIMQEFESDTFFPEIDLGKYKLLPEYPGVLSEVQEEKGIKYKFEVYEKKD
The data set can be described thus: Inhibitory activity of Dihydrofolate reductase in L1210 cells. The data set is classed as cell-based.

For data set [7], the system named is HL-60. The data set can be described thus: Tested for the ability to inhibit growth in vitro against HL60. The data set is classed as functional, cell-based. As to conditions: Homo sapiens.
The test system of data set [8] is CCRF S-180. The data set can be described thus: Tested for the ability to inhibit growth in vitro against S180. It is filed as functional, cell-based. Conditions: Mus musculus.
The subject of data set [9] is L1210. The data set can be described thus: Tested for transport into L1210 cells measured as cell influx. It is filed as functional, cell-based, Mus musculus.
Data set [10] concerns the target T3, Dihydrofolate reductase (Pneumocystis carinii, UniProt P16184).
T3 sequence (P16184 whole entry): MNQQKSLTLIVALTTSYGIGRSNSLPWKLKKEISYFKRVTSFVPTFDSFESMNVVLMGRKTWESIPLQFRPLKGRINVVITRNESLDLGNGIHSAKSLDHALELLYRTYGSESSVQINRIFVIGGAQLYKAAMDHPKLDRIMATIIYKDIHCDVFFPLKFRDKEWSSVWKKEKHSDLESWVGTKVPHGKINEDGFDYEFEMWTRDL
Description: Tested for inhibition against Dihydrofolate reductase from Pneumocystis carinii.

By Km is commonly meant the substrate concentration at which the rate is half of its maximum. Turning to `Nc1nc(N)c2nc(CNc3ccc(C(=O)N[C@@H](CCC(=O)O)C(=O)O)cc3)cnc2n1` [AMINOPTERIN], in [1], the “Relative Vmax” value was 1. The Km in data set [2] was determined as 4.1 µM. The same molecule had a Specific activity (pM hr-1 (mg of protein)-1) in data set [3] of 1.91.
For orientation: IC50 means the point on the concentration scale where inhibition reaches its midpoint. For orientation: inhibition means the percentage by which the read-out fell short of the control. A word on the Ki: it is a dissociation constant, usually derived from enzyme kinetics or from competition with a known ligand. Consider `Nc1nc(N)c2cc(CNc3ccc(C(=O)NC(CCC(=O)O)C(=O)O)c4c3CCCC4)cnc2n1` (stereo not drawn), for which the 50% inhibitory concentration (IC50) is 16 nM in data set [4], 17 nM in data set [7] and 33 nM in data set [8]. This molecule also displayed an inhibition in [5] of 16%. Further, the Ki in data set [6] turned out to be 0.0131 nM; in [9], 600 nM. In addition, the “Relative Vmax” value in [1] stood at 0.01.
For `Nc1nc(N)c2cc(CNc3ccc(C(=O)NC(CCC(=O)O)C(=O)O)c4ccccc34)ccc2n1` (stereo not drawn), the results for the half-inhibitory concentration (IC50) in [4], in [7] and in [8] were 6.1 nM, 0.65 nM and 3.9 nM, respectively. In addition, the Ki was determined as 0.0052 nM in data set [6] and 900 nM in [9].
Consider `Nc1nc(N)c2cc(CNc3ccc(C(=O)NC(CCC(=O)O)C(=O)O)c4ccccc34)cnc2n1` (stereo not drawn), for which the IC50 was 4.2 nM in [4], 0.00053 nM in [10], 1.4 nM in data set [7] and 3.9 nM in data set [8]. In addition, in [5], the inhibition stood at 21%. In addition, the results for the Ki in [6] and in data set [9] were 0.00365 nM and 1520 nM, respectively. Besides, in [1], the “Relative Vmax” value amounted to 0.01.
